Consider two compounds from ChEMBL document CHEMBL1137720, “New acyclic nucleosides analogues as potential analgesic, anti-inflammatory, anti-oxidant and anti-microbial derived from pyrimido[4,5-b]quinolines” (2009).

Each structure is given as a SMILES string.

For one assay, the species on record is Mus musculus. The assay can be described thus: Analgesic activity in Swiss mouse assessed as reaction time after 60 mins by hot plate test. Type of assay: functional.
Settings: not given
In outline: (§1)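 Swiss mice of both sexes, 25–30 g, were housed at 22 ± 1 °C on a 12 h light/dark cycle with free access to diet and water. Hot-plate testing followed Turner's method.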
Turning to `CC(=O)OC[C@@H](OC(C)=O)[C@@H](OC(C)=O)[C@@H](/C=N/Nc1nc2nc3c(c(-c4ccc(Cl)cc4)c2c(=O)n1OC(C)=O)CCC/C3=C\c1ccc(Cl)cc1)OC(C)=O`, the Activity is on record as 3.483 s.
In the case of `CC(=O)OC[C@@H](OC(C)=O)[C@@H](OC(C)=O)[C@@H](OC(C)=O)[C@@H](OC(C)=O)c1n[nH]c2nc3nc4c(c(-c5ccc(Cl)cc5)c3c(=O)n12)CCC/C4=C\c1ccc(Cl)cc1`, the Activity worked out at 2.667 s.

A further assay relates to Rattus norvegicus. The assay is described as follows: Antiinflammatory activity in Sprague-Dawley rat assessed as inhibition of carrageenan-induced paw edema after 3 hrs. Type of assay: functional.
Settings: not given
The procedure, abridged: (§2)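 Adult female Sprague-Dawley rats, 150–180 g, were used (n = 6 per group). Paw volume increase after carrageenan was read at 1, 2, 3 and 4 h. % edema inhibition was calculated against untreated controls. The reference drug was given orally at 10 mg/kg as an aqueous suspension.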
As to `CC(=O)OC[C@@H](OC(C)=O)[C@@H](OC(C)=O)[C@@H](/C=N/Nc1nc2nc3c(c(-c4ccc(Cl)cc4)c2c(=O)n1OC(C)=O)CCC/C3=C\c1ccc(Cl)cc1)OC(C)=O`, the “inhibition (INH)” value amounted to 28.98%.
For the compound `CC(=O)OC[C@@H](OC(C)=O)[C@@H](OC(C)=O)[C@@H](OC(C)=O)[C@@H](OC(C)=O)c1n[nH]c2nc3nc4c(c(-c5ccc(Cl)cc5)c3c(=O)n12)CCC/C4=C\c1ccc(Cl)cc1`, the “inhibition (INH)” value is 13.28%.

The test system of the next assay is Rattus norvegicus. The assay is described as follows: Antiinflammatory activity in Sprague-Dawley rat assessed as inhibition of carrageenan-induced paw edema after 4 hrs.
Settings: not given
In kind it is functional. In outline: as §2
In the case of `CC(=O)OC[C@@H](OC(C)=O)[C@@H](OC(C)=O)[C@@H](/C=N/Nc1nc2nc3c(c(-c4ccc(Cl)cc4)c2c(=O)n1OC(C)=O)CCC/C3=C\c1ccc(Cl)cc1)OC(C)=O`, the “inhibition (INH)” value was 22.22%.
As to `CC(=O)OC[C@@H](OC(C)=O)[C@@H](OC(C)=O)[C@@H](OC(C)=O)[C@@H](OC(C)=O)c1n[nH]c2nc3nc4c(c(-c5ccc(Cl)cc5)c3c(=O)n12)CCC/C4=C\c1ccc(Cl)cc1`, the “inhibition (INH)” value worked out at 19.57%.

For another assay, the system named is Pseudomonas aeruginosa. The assay is described as follows: Antibacterial activity against Pseudomonas aeruginosa ATCC 10145 at 100 ug/disk after 24 to 48 hrs by agar disk diffusion method. Type of assay: functional. The settings on record: read-out: DIZ. The procedure, abridged:
(§3)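 Agar disc diffusion used sterile 5 mm filter-paper discs loaded with 100 µg per disc, with DMSO as solvent. Plates were incubated 24–28 h at 37 °C and inhibition zone diameters measured: 6–10 mm slight, 11–15 mm moderate, >15 mm high. For MIC, discs carried varying amounts, and MIC was the lowest amount giving no visible growth.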
`CC(=O)OC[C@@H](OC(C)=O)[C@@H](OC(C)=O)[C@@H](/C=N/Nc1nc2nc3c(c(-c4ccc(Cl)cc4)c2c(=O)n1OC(C)=O)CCC/C3=C\c1ccc(Cl)cc1)OC(C)=O`: the zone of inhibition at 100 µg/disc was determined as 15 mm.
For the compound `CC(=O)OC[C@@H](OC(C)=O)[C@@H](OC(C)=O)[C@@H](OC(C)=O)[C@@H](OC(C)=O)c1n[nH]c2nc3nc4c(c(-c5ccc(Cl)cc5)c3c(=O)n12)CCC/C4=C\c1ccc(Cl)cc1`, the zone of inhibition at 100 µg/disc was determined as 12 mm.

Tested on in a further assay: not listed separately
The assay is described as follows: Antioxidant activity assessed as inhibition of ABTS-oxidation in 0.1 M phosphate buffer at pH 7.
Settings: not given
In kind it is functional. In outline: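 ABTS (60 µM, 2 mL) was mixed with MnO2 (25 mg/mL) in 0.1 M phosphate buffer pH 7, then shaken, centrifuged and filtered. Radical solution A734 was set to about 0.5. MeOH/buffer served as negative control.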
Turning to `CC(=O)OC[C@@H](OC(C)=O)[C@@H](OC(C)=O)[C@@H](/C=N/Nc1nc2nc3c(c(-c4ccc(Cl)cc4)c2c(=O)n1OC(C)=O)CCC/C3=C\c1ccc(Cl)cc1)OC(C)=O`, the inhibition was 35.2%.
For the compound `CC(=O)OC[C@@H](OC(C)=O)[C@@H](OC(C)=O)[C@@H](OC(C)=O)[C@@H](OC(C)=O)c1n[nH]c2nc3nc4c(c(-c5ccc(Cl)cc5)c3c(=O)n12)CCC/C4=C\c1ccc(Cl)cc1`, the inhibition turned out to be 40.7%.

The next assay concerns Rattus norvegicus. The assay is described as follows: Antiinflammatory activity in Sprague-Dawley rat assessed as inhibition of carrageenan-induced paw edema after 1 hr. Type of assay: functional.
Settings: not given
In outline: as §2
Consider `CC(=O)OC[C@@H](OC(C)=O)[C@@H](OC(C)=O)[C@@H](/C=N/Nc1nc2nc3c(c(-c4ccc(Cl)cc4)c2c(=O)n1OC(C)=O)CCC/C3=C\c1ccc(Cl)cc1)OC(C)=O`, for which the “inhibition (INH)” value is 18.75%.
Same read-out and setting: then `CC(=O)OC[C@@H](OC(C)=O)[C@@H](OC(C)=O)[C@@H](OC(C)=O)[C@@H](OC(C)=O)c1n[nH]c2nc3nc4c(c(-c5ccc(Cl)cc5)c3c(=O)n12)CCC/C4=C\c1ccc(Cl)cc1`, with 18.75%.

The subject of the next assay is Candida albicans. The assay is described as follows: Antimicrobial activity against Candida albicans ATCC 14053 at 100 ug/disk after 5 days by agar disk diffusion method. Type of assay: functional. The settings on record: ATCC 14053, 120 h, read-out: DIZ.
With `CC(=O)OC[C@@H](OC(C)=O)[C@@H](OC(C)=O)[C@@H](/C=N/Nc1nc2nc3c(c(-c4ccc(Cl)cc4)c2c(=O)n1OC(C)=O)CCC/C3=C\c1ccc(Cl)cc1)OC(C)=O`, the zone of inhibition at 100 µg/disc came out at 10 mm.
The same measure, in the same setting: then `CC(=O)OC[C@@H](OC(C)=O)[C@@H](OC(C)=O)[C@@H](OC(C)=O)[C@@H](OC(C)=O)c1n[nH]c2nc3nc4c(c(-c5ccc(Cl)cc5)c3c(=O)n12)CCC/C4=C\c1ccc(Cl)cc1`, with 11 mm.

For the next assay, the system named is Rattus norvegicus. The assay is described as follows: Antiinflammatory activity in Sprague-Dawley rat assessed as inhibition of carrageenan-induced paw edema after 2 hrs. Type of assay: functional.
Settings: not given
In outline:
as §2
Consider `CC(=O)OC[C@@H](OC(C)=O)[C@@H](OC(C)=O)[C@@H](/C=N/Nc1nc2nc3c(c(-c4ccc(Cl)cc4)c2c(=O)n1OC(C)=O)CCC/C3=C\c1ccc(Cl)cc1)OC(C)=O`, for which the “inhibition (INH)” value turned out to be 28%.
Turning to `CC(=O)OC[C@@H](OC(C)=O)[C@@H](OC(C)=O)[C@@H](OC(C)=O)[C@@H](OC(C)=O)c1n[nH]c2nc3nc4c(c(-c5ccc(Cl)cc5)c3c(=O)n12)CCC/C4=C\c1ccc(Cl)cc1`, the “inhibition (INH)” value is listed as 14.8%.

For another assay, the species on record is Mus musculus. The assay is described as follows: Analgesic activity in Swiss mouse assessed as reaction time after 30 mins by hot plate test. Type of assay: functional.
Settings: not given
In outline:
as §1
In the case of `CC(=O)OC[C@@H](OC(C)=O)[C@@H](OC(C)=O)[C@@H](/C=N/Nc1nc2nc3c(c(-c4ccc(Cl)cc4)c2c(=O)n1OC(C)=O)CCC/C3=C\c1ccc(Cl)cc1)OC(C)=O`, the Activity turned out to be 3.667 s.
Take `CC(=O)OC[C@@H](OC(C)=O)[C@@H](OC(C)=O)[C@@H](OC(C)=O)[C@@H](OC(C)=O)c1n[nH]c2nc3nc4c(c(-c5ccc(Cl)cc5)c3c(=O)n12)CCC/C4=C\c1ccc(Cl)cc1`: the Activity is listed as 2.483 s.

For another assay, the species on record is Mus musculus. The assay is described as follows: Analgesic activity in Swiss mouse assessed as reaction time after 90 mins by hot plate test. Type of assay: functional.
Settings: not given
In outline: as §1
`CC(=O)OC[C@@H](OC(C)=O)[C@@H](OC(C)=O)[C@@H](/C=N/Nc1nc2nc3c(c(-c4ccc(Cl)cc4)c2c(=O)n1OC(C)=O)CCC/C3=C\c1ccc(Cl)cc1)OC(C)=O`: the Activity worked out at 4.583 s.
Take `CC(=O)OC[C@@H](OC(C)=O)[C@@H](OC(C)=O)[C@@H](OC(C)=O)[C@@H](OC(C)=O)c1n[nH]c2nc3nc4c(c(-c5ccc(Cl)cc5)c3c(=O)n12)CCC/C4=C\c1ccc(Cl)cc1`: the Activity is on record as 2.633 s.

A further assay has as its system Escherichia coli. The assay is described as follows: Antibacterial activity against Escherichia coli ATCC 23566 at 100 ug/disk after 24 to 48 hrs by agar disk diffusion method. Type of assay: functional. The settings on record: read-out: DIZ. The procedure, abridged: as §3
As to `CC(=O)OC[C@@H](OC(C)=O)[C@@H](OC(C)=O)[C@@H](/C=N/Nc1nc2nc3c(c(-c4ccc(Cl)cc4)c2c(=O)n1OC(C)=O)CCC/C3=C\c1ccc(Cl)cc1)OC(C)=O`, the zone of inhibition at 100 µg/disc came to 14 mm.
The same measure, in the same setting: then `CC(=O)OC[C@@H](OC(C)=O)[C@@H](OC(C)=O)[C@@H](OC(C)=O)[C@@H](OC(C)=O)c1n[nH]c2nc3nc4c(c(-c5ccc(Cl)cc5)c3c(=O)n12)CCC/C4=C\c1ccc(Cl)cc1`, with 14 mm.

The subject of another assay is Staphylococcus aureus. The assay is described as follows: Antibacterial activity against Staphylococcus aureus ATCC 25923 at 100 ug/disk after 24 to 48 hrs by agar disk diffusion method. In kind it is functional. Particulars: read-out: DIZ. In outline:
as §3
Consider `CC(=O)OC[C@@H](OC(C)=O)[C@@H](OC(C)=O)[C@@H](/C=N/Nc1nc2nc3c(c(-c4ccc(Cl)cc4)c2c(=O)n1OC(C)=O)CCC/C3=C\c1ccc(Cl)cc1)OC(C)=O`, for which the zone of inhibition at 100 µg/disc was 13 mm.
On the same count and under the same terms, then `CC(=O)OC[C@@H](OC(C)=O)[C@@H](OC(C)=O)[C@@H](OC(C)=O)[C@@H](OC(C)=O)c1n[nH]c2nc3nc4c(c(-c5ccc(Cl)cc5)c3c(=O)n12)CCC/C4=C\c1ccc(Cl)cc1`, with 13 mm.

Tested on in another assay: not listed separately
The assay is described as follows: Antioxidant activity in Sprague-Dawley rat erythrocytes assessed as ABTS-induced hemolysis after 1 hr. Type of assay: functional, Erythrocyte. On the set-up: concentration or dose not given beside the values.
Settings: not given
Take `CC(=O)OC[C@@H](OC(C)=O)[C@@H](OC(C)=O)[C@@H](/C=N/Nc1nc2nc3c(c(-c4ccc(Cl)cc4)c2c(=O)n1OC(C)=O)CCC/C3=C\c1ccc(Cl)cc1)OC(C)=O`: the Activity stood at 30.75%.
On the same count and under the same terms, then `CC(=O)OC[C@@H](OC(C)=O)[C@@H](OC(C)=O)[C@@H](OC(C)=O)[C@@H](OC(C)=O)c1n[nH]c2nc3nc4c(c(-c5ccc(Cl)cc5)c3c(=O)n12)CCC/C4=C\c1ccc(Cl)cc1`, with 8.18%.

For another assay, the system named is Aspergillus fumigatus. The assay can be described thus: Antimicrobial activity against Aspergillus fumigatus ATCC 96918 at 100 ug/disk after 5 days by agar disk diffusion method. In kind it is functional. Particulars: ATCC 96918, 120 h, read-out: DIZ.
`CC(=O)OC[C@@H](OC(C)=O)[C@@H](OC(C)=O)[C@@H](/C=N/Nc1nc2nc3c(c(-c4ccc(Cl)cc4)c2c(=O)n1OC(C)=O)CCC/C3=C\c1ccc(Cl)cc1)OC(C)=O`: the zone of inhibition at 100 µg/disc was found to be 8 mm.
Same read-out and setting: next, `CC(=O)OC[C@@H](OC(C)=O)[C@@H](OC(C)=O)[C@@H](OC(C)=O)[C@@H](OC(C)=O)c1n[nH]c2nc3nc4c(c(-c5ccc(Cl)cc5)c3c(=O)n12)CCC/C4=C\c1ccc(Cl)cc1`: 12 mm.
